TAAR1 antagonist: human TAAR1 antagonism; Q96RJ0; 360,000 tested, 1.5% active; CHO RD-HGA16 TAAR1, Fluo-8 calcium fluorescence, antagonist; inhibition, % at 3 µM; AID 624466;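 active means inhibition above a per-plate cutoff, the mean inhibition of test compounds on that plate plus 3 SD, cut at about 49% in these data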;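 further: 0% = DMSO plus EC80 beta-PEA response and 100% = DMSO alone without agonist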
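Material: CHO RD-HGA16 cells bearing hTAAR1; compound dosing: one-point dosing, 3 µM nominal final; schedule: dye loading 75 min at 37 °C, then 30 min room temperature; measured by: calcium fluorescence with Fluo-8; control set: vehicle and agonist controls; replication: n of 1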
CHRM1 PAM: positive allosteric modulators of human M1 muscarinic receptor | P11229 | activation, % at 3 µM | 360,000 tested, 0.088% active | CHO-K1 hM1, Fluo-8 calcium fluorescence, ACh EC20; 0% = ACh EC20, 100% = maximal ACh; in the data active means activation above about 19%, passing the limit was not always enough
Target sequence (P11229 whole entry, looked up): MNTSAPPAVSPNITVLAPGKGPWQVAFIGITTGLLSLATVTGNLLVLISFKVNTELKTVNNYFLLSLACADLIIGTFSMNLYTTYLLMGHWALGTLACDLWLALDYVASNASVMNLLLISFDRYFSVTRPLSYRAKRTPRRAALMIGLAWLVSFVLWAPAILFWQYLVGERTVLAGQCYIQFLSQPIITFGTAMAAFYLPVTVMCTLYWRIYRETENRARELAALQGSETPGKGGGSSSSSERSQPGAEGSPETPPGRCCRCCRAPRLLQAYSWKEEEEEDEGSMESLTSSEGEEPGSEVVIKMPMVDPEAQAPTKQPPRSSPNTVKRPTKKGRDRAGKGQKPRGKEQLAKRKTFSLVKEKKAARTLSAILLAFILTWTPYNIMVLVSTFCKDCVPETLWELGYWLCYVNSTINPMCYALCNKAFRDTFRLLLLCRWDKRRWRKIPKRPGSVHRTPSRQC
M1 ag: human M1 muscarinic receptor agonism; P11229; CHO-K1 hM1, Fluo-8 calcium fluorescence, agonist mode; 0% DMSO, 100% acetylcholine EC100; activation, % at 3 µM; 360,000 tested, 0.33% active;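 active means activation above the run's mean compound activation plus 3 SD, cut at about 16% in these data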;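 further: peak over basal fluorescence ratio within a 140 s kinetic read after compound addition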
M1 antag: blocks human M1 muscarinic receptor. CHO-K1 hM1, Fluo-8 calcium fluorescence, ACh EC80 antagonist. inhibition, % at 3 µM. 360,000 tested, 1.3% active. P11229. AID 588852;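 active means percent inhibition above its own plate's cutoff, namely the mean of that plate's compound wells plus 3 SD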;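 further: peak over basal fluorescence ratio during 140 s after agonist addition; 0% = ACh EC80 plus DMSO and 100% = DMSO alone without agonist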
m5-HT2A agonist: activates the mouse 5-HT2A serotonin receptor; CHO-K1 mHTR2A beta-arrestin complementation, luminescence; percent of 30 µM serotonin response; 360,000 tested, 0.66% active; activation, % at 7.6 µM; P35363; AID 624169;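 active means activation above a run cutoff, the mean activation of all tested compounds plus 3 SD, cut at about 14% in these data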;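 further: 0% = plate median of compound wells and 100% = 30 µM serotonin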
TAAR1 ag: human TAAR1 agonism; CHO RD-HGA16 TAAR1, Fluo-8 calcium fluorescence; vehicle wells 0%, saturating PEA agonist 100%; activation, % at 3 µM; 360,000 tested, 0.99% active; Q96RJ0;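 active means activation above the mean activation of all test compounds in the run plus 3 SD, cut at about 38% in these data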
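Test system: RD-HGA16 (CHO) cells co-expressing Gα16 and hTAAR1 / Benchmarks: DMSO vehicle as 0%, PEA at EC100 as 100% / Repeats: no replicates (n 1) / Measure: % activation from peak over basal fluorescence ratio, DMSO-to-PEA scaled / Timing: 17-24 h plating, Fluo-8 75 min 37 °C, 30 min RT / Technique: kinetic Fluo-8 calcium fluorescence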
Starred values were filed as active, the others as inactive; . = not tested or not shown. This is a sample that favours compounds with a hit; in the whole collection about 3.9% have one here.

SMILES	TAAR1 antagonist	CHRM1 PAM	M1 ag	M1 antag	m5-HT2A agonist	TAAR1 ag
COC(=O)C1=C(C)N(CCc2ccc(OC)c(OC)c2)C(=O)C1	5	7	-2	-18	4	16
Cc1cccc[n+]1CC(=O)N1c2ccccc2Sc2ccccc21	11	-34	-13	99*	2	9
Cc1ccc(N(CC(=O)NC(C)(C)C)C(=O)CNC(=O)c2cccs2)c(C)c1	-15	4	-9	0	-1	5
Nc1c(C(=O)C2CC2)sc2nc(-c3cccs3)cc(C(F)(F)F)c12	18	-9	19*	37	0	14
COc1ccccc1C(CNC(=O)c1cccc(S(=O)(=O)N2c3ccccc3CC2C)c1)N(C)C (stereo not drawn)	-14	-26	-8	99*	-9	1
O=C(Nc1ccccc1SC(=O)c1ccccc1)c1ccccc1	15	8	0	-3	8	16
CN1CCN(c2nc(-c3ccco3)cc(C(F)(F)F)n2)CC1	.	-21	-8	60*	-6	.
COC(=O)CCN(Cc1ccc(OC)cc1OC)S(=O)(=O)c1ccccc1Br	-24	.	.	.	.	-1
O=C(NCCCN1CCN(c2ccccc2F)CC1)C1CCN(S(=O)(=O)c2cccs2)CC1	10	0	-6	-8	15*	1
CCOc1cccc(-c2c(C(=O)N/N=C/c3ccncc3)nnn2-c2nonc2N)c1	1	6	3	-12	7	16
O=C1CN(S(=O)(=O)c2cc(C(F)(F)F)ccc2Cl)CCN1	-16	30*	8	6	11	5
CC(C)[N+](C)(C)CC(O)CN(c1ccccc1)c1ccccc1 (stereo not drawn)	-2	-28	-9	86*	5	1
Cc1ccc(Nc2ccc([N+](=O)[O-])cn2)cc1Cl	54*	4	-1	0	3	0
CN(CC(=O)Nc1ccc(Cl)cc1)C(=O)c1cccc(S(=O)(=O)N2CCN(Cc3ccccc3)CC2)c1	50*	1	-2	0	4	18
COc1cc(Cl)ccc1OCc1cc(C(=O)N2CCN(C)C(=O)[C@@H]2C)no1	9	3	-1	-8	-2	0
CCc1ccc(CN2CCC(Oc3ccc(C(=O)N4CCCCC4)cc3)CC2)cc1	-23	-21	-5	42*	-4	0
CN(Cc1cn(Cc2ccc(Cl)cc2)nn1)C1CN(Cc2cn(Cc3ccc(Cl)cc3)nn2)S(=O)(=O)C1 (stereo not drawn)	14	.	.	.	-3	9
Cc1ccc(-n2c(-c3ccccc3)c[n+]3c2CCc2ccccc2-3)c(C)c1	15	-21	-6	55*	7	1
O=c1oc2cc(O)ccc2cc1-c1nc2ccccc2o1	28	-19	54*	26	-2	30
COc1cccc(NC(=O)c2cc(-c3cccnc3)nc3c(Cl)cccc23)c1	57*	6	4	2	3	14
COC(=O)c1cccc(NC(=O)Nc2ccc(Cl)cc2)c1	23	-20	5	38*	-4	11
O=C(N/N=C/c1ccncc1)c1ccc(OCc2ccccc2)cc1	11	1	21*	-2	-5	2
CC(=O)Oc1cc(C(=O)OCC(=O)NC23CC4CC(CC(C4)C2)C3)cc(OC(C)=O)c1OC(C)=O	-13	6	0	-10	2	5
CC(NC(=O)/C(C#N)=C/c1ccc(Cl)c([N+](=O)[O-])c1)c1ccccc1 (stereo not drawn)	21	.	.	.	.	39*
CCCCn1c(N)c(N(CC(C)C)C(=O)CC2CCCCC2)c(=O)[nH]c1=O	-21	9	4	-5	-6	3
COc1ccc(C(O)c2nc(-c3cccc(C(C)C)c3)cs2)cc1 (stereo not drawn)	-16	9	-3	-17	-6	-1
